Compound activity from PubChem.
In the library only some 2.5% were active in any assay of this set; here they are far more common.
TRPC6 act: mouse TRPC6 channel activators, primary screen, cell-based, HEK293, membrane potential dye | Short transient receptor potential channel 6 (Mus musculus), Q61143 | HEK293-TRPC6 membrane potential dye fluorescence; hits give high values | B-score at 10 µM | 310,000 compounds, 0.13% hits | AID 2550, 2010;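 active means B-score of the integrated fluorescence ratio above library mean plus 3 SD, and starting fluorescence ratio within library mean plus 5 SD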;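 further: higher score means more depolarization so channel activation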
TRPC4 inh: inhibitors of mouse TRPC4 channel, primary screen, Fluo4 calcium, HEK293 TRPC4beta/mu-opioid cells; Short transient receptor potential channel 4 (Mus musculus), Q9QUQ5; DAMGO-evoked Fluo4 calcium flux; hits give low values; B-score at 10 µM; 300,000 compounds, 0.39% hits; AID 2247, 2010;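 active means B-score over 3 SD under the library average, no early fluorescence shift, positive overall ratio signal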
Target sequence (Q9QUQ5 whole entry, looked up): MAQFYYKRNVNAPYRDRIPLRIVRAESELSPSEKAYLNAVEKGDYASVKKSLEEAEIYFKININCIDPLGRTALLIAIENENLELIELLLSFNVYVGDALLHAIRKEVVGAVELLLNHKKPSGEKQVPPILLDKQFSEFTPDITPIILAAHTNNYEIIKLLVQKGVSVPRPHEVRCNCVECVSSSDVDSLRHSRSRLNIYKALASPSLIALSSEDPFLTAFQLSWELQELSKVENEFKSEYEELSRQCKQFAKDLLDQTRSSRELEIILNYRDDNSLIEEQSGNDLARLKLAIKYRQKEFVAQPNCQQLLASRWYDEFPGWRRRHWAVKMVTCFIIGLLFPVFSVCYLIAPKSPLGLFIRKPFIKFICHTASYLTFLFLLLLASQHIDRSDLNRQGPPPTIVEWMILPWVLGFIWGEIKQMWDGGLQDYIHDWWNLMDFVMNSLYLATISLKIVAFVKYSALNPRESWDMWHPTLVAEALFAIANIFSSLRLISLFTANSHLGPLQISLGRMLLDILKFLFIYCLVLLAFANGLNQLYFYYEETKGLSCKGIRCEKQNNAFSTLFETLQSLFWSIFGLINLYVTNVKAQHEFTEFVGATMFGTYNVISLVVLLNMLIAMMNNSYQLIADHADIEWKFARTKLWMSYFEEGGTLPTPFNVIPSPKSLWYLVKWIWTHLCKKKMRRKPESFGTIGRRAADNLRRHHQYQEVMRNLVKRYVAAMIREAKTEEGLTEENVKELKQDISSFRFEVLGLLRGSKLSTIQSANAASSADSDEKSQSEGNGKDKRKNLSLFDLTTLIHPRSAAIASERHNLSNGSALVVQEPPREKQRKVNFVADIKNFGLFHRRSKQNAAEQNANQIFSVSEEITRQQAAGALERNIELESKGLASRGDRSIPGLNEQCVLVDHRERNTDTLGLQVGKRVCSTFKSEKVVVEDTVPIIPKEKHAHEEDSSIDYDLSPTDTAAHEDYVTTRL
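test system = HEK293 cells with stable TRPC4beta plus mu-opioid receptor expression | detection = Fluo4 Ca2+ flux fluorescence | read-out = integrated fluorescence ratio relative to baseline, converted to per-well B score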
TRPC4 potent: positive allosteric modulators of TRPC4, primary screen, cell-based, mouse TRPC4beta, HEK293 mu-opioid, Fluo-4 calcium; Short transient receptor potential channel 4 (Mus musculus), Q9QUQ5; DAMGO EC20, Fluo-4 Ca2+ flux; hits give high values; B-score at 10 µM; 310,000 compounds, 0.42% hits;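 active means B-score of calcium response area above 5 SD of library B-scores, with initial fluorescence ratio within 5 SD of library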;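 further: B-score of integrated fluorescence ratio over time as area under calcium response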
TRPC6 inhibitor: mouse TRPC6 channel inhibitors, primary screen, cell-based, HEK293, membrane potential dye; Short transient receptor potential channel 6 (Mus musculus), Q61143; ACh-evoked depolarization; hits give low values; B-score at 10 µM; 310,000 compounds, 1.1% hits;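 active means B-score under library mean minus 3 SD, initial fluorescence not abnormally high, positive integrated signal ratio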;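 further: B-score derived from integrated fluorescence ratio over the kinetic read; more negative B-score means stronger inhibition of depolarization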
Platelet DG rel: inhibitors of platelet dense granule secretion, primary screen, cell-based, MLPCN, human platelets; human platelet-rich plasma, SFLLRN dense granule ATP release, luminescence; inhibition, %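 (compounds screened at 7.5 µM in platelet-rich plasma)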; 300,000 compounds, 0.22% hits;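 active means mean replicate score, as percent of positive control, at or above 50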
TRPC4 agonist: activators of mouse TRPC4 channel, primary screen, Fluo4 calcium, HEK293 TRPC4beta/mu-opioid cells | Short transient receptor potential channel 4 (Mus musculus), Q9QUQ5 | Fluo4 calcium fluorescence; hits give high values | B-score at 10 µM | 310,000 compounds, 0.49% hits | AID 2237, 2010;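 active means B-score above 5 SD of library B-scores, and initial fluorescence ratio not above library mean plus 5 SD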;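 further: positive B-score marks a calcium rise read as TRPC4 activation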
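Assay system – TRPC4beta and mu-opioid receptor HEK293 stable cells · Measured by – Fluo4 fluorescence, kinetic · Schedule – dye loading 45 min room temperature, 110 s kinetic read · Read-out – B-scored integrated calcium fluorescence ratio · Controls – buffer and maximal DAMGO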
TRPC4 sel inh 2: second selectivity test of TRPC6 inhibitors: effect on mouse TRPC4 | shares compounds with TRPC6 inhibitor | AID 2776 | HEK293 TRPC4/MOR, membrane potential dye fluorescence; channel activated by saturating DAMGO dose | 920 compounds, 42% hits | inhibition, % at 10 µM;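 active means compounds whose fluorescence signal differed from control wells by over 3 SD, either direction, in both duplicate plates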
TRPC4 spec: mouse TRPC4 modulation by TRPC6 hits, confirmation, selectivity assay for TRPC6 inhibitor project, cell-based, HEK293 TRPC4/mu-opioid, membrane potential dye. shares compounds with TRPC6 inhibitor. membrane potential fluorescence. activity change, negative = inhibition, % at 10 µM. 920 compounds, 61% hits. AID 2777, 2010;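 active means rise or fall in signal beyond 3 SD of buffer-only wells in both replicate plates, either sign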;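 further: integrated kinetic ratio of fluorescence range over baseline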
HEK293 MPD ctr 2-1: nonspecific membrane potential effects, parental HEK293, confirmation, counter-screen for TRPC6 inhibitor project, cell-based, second counter screen; shares compounds with TRPC6 inhibitor; parental HEK293 membrane potential dye fluorescence; maximal acetylcholine challenge after compound addition; signal change vs control, % at 10 µM; 920 compounds, 31% hits;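 active means membrane potential signal moving either way by over 3 SD of the maximum-effect control, in both duplicate plates, meaning non-specific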
HEK293 MPD ctr-1: membrane potential modulation in parental HEK293, confirmation, counter-screen for TRPC6 inhibitor project, cell-based; shares compounds with TRPC6 inhibitor; parental HEK293 membrane potential dye fluorescence; membrane potential signal change, % at 10 µM; 920 compounds, 60% hits; AID 2780, 2010;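 active means membrane potential signal shifting up or down by more than 3 SD of buffer-only wells, on both duplicate plates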
HEK293 MPD ctr-2: parental HEK293 membrane potential modulation, confirmation, counter-screen for TRPC6 modulator project, cell-based | shares compounds with TRPC6 inhibitor | membrane potential dye fluorescence | membrane potential signal change, % at 10 µM | 2,400 compounds, 51% hits;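 active means membrane potential signal moves up or down beyond 5 SD from buffer-only wells, on both duplicate plates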
HEK293 MPD ctr 2-2: second counter-screen for TRPC6 modulators: effect in parental HEK293 cells; membrane potential dye fluorescence; after compound, maximal acetylcholine stimulation; shares compounds with TRPC6 inhibitor; 2,400 compounds, 14% hits; inhibition, % at 10 µM; AID 488926;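 active means membrane potential signal drops by more than 5 SD from the mean control signal, in both duplicate plates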;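 further: plate controls were acetylcholine ECmax control wells for no effect and buffer only wells for full effect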
TRPC4 ctr mod: TRPC4 modulation by TRPC6 hit compounds, confirmation, selectivity assay for TRPC6 modulator project, cell-based, HEK293 TRPC4/mu-opioid, membrane potential dye, mouse. membrane potential fluorescence. AID 488927, 2010. shares compounds with TRPC6 inhibitor. percent change from control (negative = decrease, positive = increase), % at 10 µM. 2,400 compounds, 69% hits;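 active means membrane potential signal moved up or down beyond 5 SD of buffer control wells, in both duplicate plates, actives on both sides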;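 further: plate controls were assay buffer wells for no effect and DAMGO maximal-effect wells for full effect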
TRPC4/MOR inh 2: second check of whether TRPC6 modulators also affect mouse TRPC4; 2,400 compounds, 55% hits; HEK293 TRPC4/mu-opioid, membrane potential dye fluorescence; stimulated with maximal-effect DAMGO; shares compounds with TRPC6 inhibitor; inhibition, % at 10 µM;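 active means drop in membrane potential signal beyond 5 SD of the control wells in both duplicate plates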;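 further: TRPC4 counter screen for TRPC6 hits run under conditions tuned for TRPC6 not TRPC4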
TRPC6 block conf: mouse TRPC6 channel inhibitors, confirmation, HEK293 cells, membrane potential dye, duplicate | ACh-evoked depolarization | 3,300 compounds, 43% hits | AID 488960, 2010 | inhibition, % at 10 µM | shares compounds with TRPC6 inhibitor;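 active means fluorescence ratio falls more than 5 SD below the full-stimulation control mean, in both duplicate runs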;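 further: integrated fluorescence ratio of peak minus minimum over baseline after agonist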
TRPC6 act confirm: mouse TRPC6 channel activators, confirmation, HEK293 cells, membrane potential dye, duplicate | activation, % at 10 µM | shares compounds with TRPC6 inhibitor | 2,800 compounds, 11% hits | HEK293-TRPC6 membrane potential dye fluorescence, FDSS | AID 488961, 2010;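 active means ratio signal rise beyond 5 SD above unstimulated control wells' mean, seen in both duplicate runs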;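 further: plate controls were buffer EC0 wells for no effect and acetylcholine ECmax response for full effect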
The depositor's hits bear a star; i = inactive; . = not tested or not shown.

SMILES	TRPC6 act	TRPC4 inh	TRPC4 potent	TRPC6 inhibitor	Platelet DG rel	TRPC4 agonist	TRPC6 block conf	TRPC6 act confirm	others
CN(C)CCNC(=O)CNC(=S)N(Cc1ccccc1)Cc1cccnc1	i	i	i	i	3	i	.	.
COc1ccc(OCC(=O)OC2CCN(C)CC2)cc1	i	i	i	i	-4	i	.	.
CC1=NN(c2ccccc2)C(=O)/C1=C/c1cn(C)c2ccccc12	i	i	i	-5.4*	-2	i	i	i	HEK293 MPD ctr-2=i;HEK293 MPD ctr 2-2=i;TRPC4 ctr mod=-12%*;TRPC4/MOR inh 2=40%*
CCNC(=O)CC1C(=O)N(c2ccc(C)cc2)C(=O)N1CCC(C)C (stereo unspecified)	i	i	i	i	-2	i	.	.
Cn1c(CSCc2ccc(Cl)cc2)nnc1SCC(=O)Nc1nc2ccccc2s1	i	i	i	i	-3	i	.	.
Cc1nn(S(=O)(=O)c2ccccc2)c(C)c1S(=O)(=O)N1CCC(C)CC1	i	i	i	i	2	i	.	.
COc1ccc(C2=NN(c3ccccc3)C(=O)/C2=C\c2ccc(O)c(OC)c2)cc1	i	i	i	-6.8*	11	i	i	i	TRPC4 sel inh 2=i;TRPC4 spec=i;HEK293 MPD ctr 2-1=i;HEK293 MPD ctr-1=i
CSc1nnc(C2CCN(CC(=O)Nc3ccccc3N3CCOCC3)CC2)n1C	i	i	i	i	-2	i	.	.
